PMC12578630 (Nature Microbiology, 2025)
In brackets after ≈: the same amount, converted by molar mass. Read-outs that look alike come from different tables or passages of the source.

How the values were obtained:
[1] = Histologic changes in the kidney and colon; assay type: in vivo, mouse; details: H&E, infected and treated mice
How it was run: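 Tissue fixed in 4% paraformaldehyde for at least 24 h, dehydrated through graded ethanol, cleared in xylene, paraffin-embedded. Sections cut at 4 μm, dried at 60 °C, dewaxed and rehydrated. Stained with haematoxylin (3–5 min), differentiated and blued, counterstained with eosin (15 s), then dehydrated, cleared and mounted in neutral balsam. Imaged by light microscopy.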

CRAB QLH-2022-637 = test: Bacterial resistance development, serial passage; assay type: cell-based, Acinetobacter baumannii; details: serial passage at 0.5-fold MIC
MRSA QLH-2022-718 = test: Bacterial resistance development, serial passage; assay type: cell-based, Staphylococcus aureus; details: for MIC: Staphylococcus aureus, MRSA

Compound	kidney tissue histology, in words [1]	fold increase in MIC after 20 passages (CRAB QLH-2022-637)	MIC (MRSA QLH-2022-718; read-out: MIC after 18 passages)	MIC (MRSA QLH-2022-718; read-out: MIC at the first passage)	fold increase in MIC after 18 passages (MRSA QLH-2022-718; serial passage at 0.5-fold MIC)
polymyxin B	A small amount of venous stasis	32 fold			
CN[C@H](CC(C)C)C(=O)N[C@H]1C(=O)N[C@@H](CC(N)=O)C(=O)N[C@H]2C(=O)N[C@H]3C(=O)N[C@H](C(=O)N[C@H](C(=O)O)c4cc(O)cc(O)c4-c4cc3ccc4O)[C@H](O)c3ccc(c(Cl)c3)Oc3cc2cc(c3O[C@@H]2O[C@H](CO)[C@@H](O)[C@H](O)[C@H]2O[C@H]2C[C@](C)(N)[C@H](O)[C@H](C)O2)Oc2ccc(cc2Cl)[C@H]1O [vancomycin]	histopathological changes: cytoplasmic rarefaction and pale staining		≥ 64 mg/L	0.5 mg/L (≈ 0.345 µM)	≥ 128 fold
